Measured values from ChEMBL document CHEMBL1141290, “Lipoxazolidinones A, B, and C: antibacterial 4-oxazolidinones from a marine actinomycete isolated from a Guam marine sediment” (2007).
Values after ≈ are worked out from the molar mass of the structure shown.

Columns and labels:
Type in all cases: functional
Enterococcus faecalis = experiment: Antimicrobial activity against vancomycin-sensitive Enterococcus faecalis ATCC 29212 after 14 to 16 hrs by serial microbroth dilution method
In short: (§1)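 MIC by serial broth microdilution following NCCLS standards, in cation-adjusted Mueller-Hinton broth. Final inoculum ~5 × 10^5 CFU/mL. Plates incubated at 35 °C for 14–16 h without CO2.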

Staphylococcus aureus [1] = experiment: Antimicrobial activity against methicillin-sensitive Staphylococcus aureus ATCC 29213 after 14 to 16 hrs by serial micro-broth dilution method; in short: as §1
Streptococcus pneumoniae [2] = experiment: Antimicrobial activity against penicillin-sensitive Streptococcus pneumoniae ATCC 49619 after 14 to 16 hrs by serial microbroth dilution method
In short: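 MIC by NCCLS serial broth microdilution in cation-adjusted Mueller-Hinton broth II with lysed horse blood. Final inoculum ~5 × 10^5 CFU/mL. Incubated at 35 °C for 14–16 h in a CO2 incubator.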

Haemophilus influenzae [3] = experiment: Antimicrobial activity against Haemophilus influenzae ATCC 49766 after 14 to 16 hrs by serial micro-broth dilution method
In short: (§2)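 MIC by serial broth microdilution per NCCLS, in Haemophilus Test Medium. Final inoculum ~5 × 10^5 CFU/mL. Plates incubated at 35 °C for 14–16 h in a CO2 incubator.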

Staphylococcus aureus [4] = experiment: Antimicrobial activity against methicillin-resistant Staphylococcus aureus ATCC 43300 after 14 to 16 hrs by serial micro-broth dilution method
In short: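 Broth microdilution MIC following NCCLS standards, using cation-adjusted Mueller-Hinton broth in ambient air without CO2. The final inoculum was about 5 × 10^5 CFU/mL.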

Escherichia coli = experiment: Antimicrobial activity against Escherichia coli ATCC 25922 after 14 to 16 hrs by serial micro-broth dilution method; in short: as §1
Haemophilus influenzae [5] = experiment: Antimicrobial activity against Haemophilus influenzae ATCC 49247 after 14 to 16 hrs by serial micro-broth dilution method; in short: as §2
[6] = system: Staphylococcus epidermidis; experiment: Antimicrobial activity against Staphylococcus epidermidis ATCC 700578 after 14 to 16 hrs by serial micro-broth dilution method; in short: as §1
Streptococcus pneumoniae [7] = experiment: Antimicrobial activity against penicillin-resistant Streptococcus pneumoniae ATCC 51915 after 14 to 16 hrs by serial micro-broth dilution method
In short: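 Broth microdilution MIC following NCCLS standards, using cation-adjusted Mueller-Hinton broth II with lysed horse blood and incubation in a CO2 incubator. The final inoculum was about 5 × 10^5 CFU/mL.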

[8] = system: Staphylococcus epidermidis; experiment: Antimicrobial activity against Staphylococcus epidermidis ATCC 700582 after 14 to 16 hrs by serial microbroth dilution method; in short: as §1

Molecule `CCCCCC/C(C)=C/C(=O)/C=C1\NC(=O)C(CCCC)O1` (stereo not given) [LIPOXAZOLIDINE C] has an MIC (Enterococcus faecalis) of 2 µg/mL (≈ 6.51 µM), an MIC (Staphylococcus aureus [1]) of 4 µg/mL (≈ 13 µM) and an MIC (Streptococcus pneumoniae [2]) of 10 µg/mL (≈ 32.5 µM). The MIC (Haemophilus influenzae [3]) was 5 µg/mL (≈ 16.3 µM), the MIC (Staphylococcus aureus [4]) was 3 µg/mL (≈ 9.76 µM) and the MIC (Escherichia coli) was > 32 µg/mL. It also gave an MIC (Haemophilus influenzae [5]) of 16 µg/mL (≈ 52 µM).
In the case of `CCCCCCC/C(C)=C/C(=O)/C=C1\NC(=O)C(CCCC)O1` (stereo not given) [LIPOXAZOLIDINONE A], the MIC [6] is reported as 0.5 µg/mL (≈ 1.56 µM), the MIC (Enterococcus faecalis) is reported as 1 µg/mL (≈ 3.11 µM) and the MIC (Staphylococcus aureus [1]) is reported as 0.9 µg/mL (≈ 2.8 µM). For the same molecule, the MIC (Streptococcus pneumoniae [2]) was 2.6 µg/mL (≈ 8.09 µM), the MIC (Streptococcus pneumoniae [7]) was 4.7 µg/mL (≈ 14.6 µM) and the MIC (Haemophilus influenzae [3]) was 12 µg/mL (≈ 37.3 µM). The MIC [8] was 0.5 µg/mL (≈ 1.56 µM), the MIC (Staphylococcus aureus [4]) was 1 µg/mL (≈ 3.11 µM) and the MIC (Escherichia coli) was > 32 µg/mL. The MIC (Haemophilus influenzae [5]) was 12 µg/mL (≈ 37.3 µM).
Work on `CCCCCCC/C(C)=C/C(=O)/C=C1\NC(=O)C(CCCCC)O1` (stereo not given) [LIPOXAZOLIDINONE B] yielded an MIC [6] of 1.3 µg/mL (≈ 3.87 µM), an MIC (Enterococcus faecalis) of 3 µg/mL (≈ 8.94 µM) and an MIC (Staphylococcus aureus [1]) of 6 µg/mL (≈ 17.9 µM). It also gave an MIC (Streptococcus pneumoniae [2]) of 8 µg/mL (≈ 23.8 µM), an MIC (Streptococcus pneumoniae [7]) of 6 µg/mL (≈ 17.9 µM) and an MIC (Haemophilus influenzae [3]) of 16 µg/mL (≈ 47.7 µM). For the same molecule, the MIC [8] was 0.8 µg/mL (≈ 2.38 µM), the MIC (Staphylococcus aureus [4]) was 1.5 µg/mL (≈ 4.47 µM) and the MIC (Escherichia coli) was > 32 µg/mL. The MIC (Haemophilus influenzae [5]) was 12 µg/mL (≈ 35.8 µM).
`CCCCCCC/C(C)=C/C(=O)CC(=N)OC(CCCC)C(=O)O` (stereo not given) was tested, and the MIC (Enterococcus faecalis) was 32 µg/mL (≈ 94.3 µM), the MIC (Staphylococcus aureus [1]) was 24 µg/mL (≈ 70.7 µM) and the MIC (Streptococcus pneumoniae [2]) was > 32 µg/mL. The MIC (Haemophilus influenzae [3]) was > 32 µg/mL, the MIC (Staphylococcus aureus [4]) was > 32 µg/mL and the MIC (Escherichia coli) was > 32 µg/mL. For the same molecule, the MIC (Haemophilus influenzae [5]) was > 32 µg/mL.
In the case of `CC(=O)NC[C@H]1CN(c2ccc(N3CCOCC3)c(F)c2)C(=O)O1` [LINEZOLID], the MIC [6] is reported as 1 µg/mL (≈ 2.96 µM), the MIC (Haemophilus influenzae [3]) is reported as 12 µg/mL (≈ 35.6 µM) and the MIC [8] is reported as 1 µg/mL (≈ 2.96 µM). The MIC (Staphylococcus aureus [4]) was 1.5 µg/mL (≈ 4.45 µM), the MIC (Escherichia coli) was > 32 µg/mL and the MIC (Haemophilus influenzae [5]) was 12 µg/mL (≈ 35.6 µM).
